Experimental data taken from ChEMBL document CHEMBL2321820, “Discovery of HSD-621 as a Potential Agent for the Treatment of Type 2 Diabetes” (ACS Med Chem Lett, 2013).

Legend:
Mus musculus [1] = test: Ex vivo inhibition of 11beta-HSD1 in C57B16 mouse epididymal fat assessed as conversion of [3H]-cortisone to [3H]-cortisol at 10 mg/kg, po after 5 hrs by HPLC analysis relative to vehicle-treated control; type: functional
Procedure, shortened: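 Mice were dosed orally at 10 mg/kg. Epididymal fat was collected 5 h after dosing for the ex vivo readout.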

[2] = Half life in mouse liver microsomes; type: ADME, Microsome
[3] = molecular target: T1, 11-beta-hydroxysteroid dehydrogenase 1 (Mus musculus, UniProt P50172); test: Inhibition of mouse 11beta-HSD1 expressed in CHO cells […] incubated for 30 mins prior to substrate addition measured after 120 mins by chemiluminescence assay in presence of 10% human serum; type: cell-based
T1 sequence (P50172 whole entry): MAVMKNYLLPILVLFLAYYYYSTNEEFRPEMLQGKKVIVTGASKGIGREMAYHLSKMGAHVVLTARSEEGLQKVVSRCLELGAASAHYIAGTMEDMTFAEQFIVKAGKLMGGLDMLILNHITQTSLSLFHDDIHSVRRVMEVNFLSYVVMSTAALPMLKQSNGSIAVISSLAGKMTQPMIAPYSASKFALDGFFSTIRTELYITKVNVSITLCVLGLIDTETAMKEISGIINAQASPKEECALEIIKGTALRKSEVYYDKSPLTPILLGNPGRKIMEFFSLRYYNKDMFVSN
Procedure, shortened: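 Cell-based assay with 10% (v/v) human serum in the culture medium. Run in duplicate, with 11-point 2-fold dilutions giving the IC50. Lower threshold was 10 nM.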

[4] = molecular target: T1, 11-beta-hydroxysteroid dehydrogenase 1; test: Inhibition of mouse 11beta-HSD1 expressed in CHO cells […] incubated for 30 mins prior to substrate addition measured after 120 mins by chemiluminescence assay; type: cell-based
Procedure, shortened: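 Cell-based assay run in duplicate. Compounds were tested as 11-point 2-fold dilutions, and IC50 was derived. Lower assay threshold was 10 nM.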

[5] = Half life in human liver microsomes; type: ADME, Microsome
[6] = molecular target: 11-beta-hydroxysteroid dehydrogenase 1 (Homo sapiens, UniProt P28845); test: Inhibition of human 11beta-HSD1 expressed in CHO cells using cortisone as substrate incubated for 30 mins prior to substrate addition measured after 120 mins by chemiluminescence assay
Chain of 11-beta-hydroxysteroid dehydrogenase 1 (Homo sapiens, UniProt P28845) (P28845 whole entry): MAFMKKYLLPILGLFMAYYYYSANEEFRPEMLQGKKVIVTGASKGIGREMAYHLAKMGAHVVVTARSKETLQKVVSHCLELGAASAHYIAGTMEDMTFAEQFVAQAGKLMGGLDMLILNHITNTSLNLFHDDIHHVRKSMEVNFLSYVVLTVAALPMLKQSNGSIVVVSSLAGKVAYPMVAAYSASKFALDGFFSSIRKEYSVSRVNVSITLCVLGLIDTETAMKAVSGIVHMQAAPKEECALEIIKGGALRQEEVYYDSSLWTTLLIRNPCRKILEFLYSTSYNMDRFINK

Cytochrome P450 2C9 = Cytochrome P450 2C9 (Homo sapiens, UniProt P11712); test: Inhibition of CYP2C9 (unknown origin); type: ADME
Chain of Cytochrome P450 2C9 (P11712 whole entry): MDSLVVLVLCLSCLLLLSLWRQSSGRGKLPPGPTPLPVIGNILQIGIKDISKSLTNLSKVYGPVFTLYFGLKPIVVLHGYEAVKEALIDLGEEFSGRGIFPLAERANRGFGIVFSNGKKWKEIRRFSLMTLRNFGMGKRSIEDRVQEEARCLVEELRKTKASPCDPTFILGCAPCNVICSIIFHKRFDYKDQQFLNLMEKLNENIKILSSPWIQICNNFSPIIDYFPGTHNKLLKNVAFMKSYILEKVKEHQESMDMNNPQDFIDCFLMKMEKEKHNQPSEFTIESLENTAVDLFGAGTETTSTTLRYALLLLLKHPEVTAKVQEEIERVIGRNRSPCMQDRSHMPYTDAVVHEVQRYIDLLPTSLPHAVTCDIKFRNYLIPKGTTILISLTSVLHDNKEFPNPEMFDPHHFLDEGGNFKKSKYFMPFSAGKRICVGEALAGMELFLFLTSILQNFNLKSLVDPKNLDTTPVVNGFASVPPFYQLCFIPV

Mus musculus [7] = species: Mus musculus; test: Toxicity in C57B6 DIO mouse assessed as body weight gain at after 31 days; conditions: in vivo, po, 744 h
[8] = Oral bioavailability in C57B6 mouse at 10 mg/kg; type: ADME, organism-based; conditions: in vivo
Procedure, shortened: (§1)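 Male C57B6 mice. IV dose of 2 mg/kg in 50% DMSO/50% PEG200. Oral dose of 10 mg/kg in 2% Tween/0.5% methyl cellulose in water. Values are PK parameters from the iv and po arms.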

[9] = AUC in C57B6 mouse at 10 mg/kg, po; type: ADME, organism-based; parameters: dose 10 mg/kg, route oral; conditions: plasma; procedure, shortened: as §1
[10] = Tmax in C57B6 mouse at 10 mg/kg, po; type: ADME, organism-based; parameters: dose 10 mg/kg, route oral; conditions: in vivo; procedure, shortened: as §1
[11] = Cmax in C57B6 mouse at 10 mg/kg, po; type: ADME, organism-based; parameters: dose 10 mg/kg, route oral; conditions: in vivo; procedure, shortened: as §1
[12] = Half life in C57B6 mouse at 2 mg/kg, iv; type: ADME, organism-based; parameters: dose 2 mg/kg, route intravenous; conditions: in vivo; procedure, shortened: as §1
[13] = AUC in C57B6 mouse at 2 mg/kg, iv; type: ADME, organism-based; parameters: dose 2 mg/kg, route intravenous; conditions: plasma; procedure, shortened: as §1
[14] = Volume of distribution at steady state in C57B6 mouse at 2 mg/kg, iv; type: ADME, organism-based; parameters: dose 2 mg/kg, route intravenous; conditions: in vivo, read-out: Vdss; procedure, shortened: as §1
[15] = Clearance in C57B6 mouse at 2 mg/kg, iv; type: ADME, organism-based; parameters: dose 2 mg/kg, route intravenous; conditions: in vivo; procedure, shortened: as §1
[16] = molecular target: T2, 11-beta-hydroxysteroid dehydrogenase type 2 (Homo sapiens, UniProt P80365); test: Inhibition of human 11beta-HSD2 expressed in CHO cells using […] as substrate incubated for 30 mins prior to substrate addition measured after 120 mins by scintillation counting analysis; type: cell-based
T2 sequence (P80365 whole entry): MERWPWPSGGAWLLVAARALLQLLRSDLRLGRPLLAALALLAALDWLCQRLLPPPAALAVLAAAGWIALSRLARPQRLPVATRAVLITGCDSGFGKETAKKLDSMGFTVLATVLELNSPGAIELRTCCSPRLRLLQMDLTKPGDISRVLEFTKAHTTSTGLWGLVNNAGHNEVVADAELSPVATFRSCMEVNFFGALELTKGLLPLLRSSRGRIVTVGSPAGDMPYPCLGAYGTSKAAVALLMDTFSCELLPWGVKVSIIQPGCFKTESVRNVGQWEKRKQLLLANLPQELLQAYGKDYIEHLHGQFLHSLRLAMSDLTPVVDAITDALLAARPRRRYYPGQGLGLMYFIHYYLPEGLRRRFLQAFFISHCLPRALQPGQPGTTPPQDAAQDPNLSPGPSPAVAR

[17] = Half life in C57B6 mouse at 10 mg/kg, po; type: ADME, organism-based; parameters: dose 10 mg/kg, route oral; conditions: in vivo; procedure, shortened: as §1

Row | half-life [2] | IC50 [3] | IC50 [4] | half-life [5] | IC50 [6] | Structure (SMILES) | inhibition in vivo at 10 mg/kg (Mus musculus [1]) | also measured
1 | 26 min | – | – | – | – | C[C@@H]1CN(c2ccc(F)cc2C(F)(F)F)CCN1S(=O)(=O)c1ccc(C(O)(c2nnc[nH]2)C(F)(F)F)s1 (some centres not stated) | 57% | –
2 | 30 min | 18 nM | 77 nM | 10 min | – | C[C@@H]1CN(c2ccc(F)cc2C(F)(F)F)CCN1S(=O)(=O)c1cn(C)c(C(C)(O)C(F)(F)F)n1 (some centres not stated) | 33% | –
3 | > 30 min | – | – | 19 min | – | C[C@@H]1CN(c2ccc(F)cc2C(F)(F)F)CCN1S(=O)(=O)c1ncc([C@](O)(C(N)=O)C(F)(F)F)s1 | 17% | –
4 | 18 min | 10 nM | 10 nM | 18 min | 145 nM | C[C@@H]1CN(c2ccc(F)cc2C(F)(F)F)CCN1S(=O)(=O)c1ccc([C@](O)(C(N)=O)C(F)(F)F)s1 | 50% | –
5 | 17 min | 10 nM | 10 nM | > 30 min | 15 nM | C[C@@H]1CN(c2ccc(F)cc2C(F)(F)F)CCN1S(=O)(=O)c1ccc(C(C)(O)C(F)(F)F)s1 (some centres not stated) | 44% | –
6 | 30 min | 48 nM | 40 nM | 10 min | – | C[C@@H]1CN(c2ccc(F)cc2C(F)(F)F)CCN1S(=O)(=O)c1ccc([C@@](O)(C(N)=O)C(F)(F)F)cc1 | < 10% | –
7 | 17 min | – | – | 10 min | – | C[C@@H]1CN(c2ccc(C(N)=O)cc2C(F)(F)F)CCN1S(=O)(=O)c1ccc([C@](C)(O)C(F)(F)F)s1 | 86% | inhibition (INH) (Cytochrome P450 2C9): Active
8 | – | – | – | – | – | CN(CCOc1ccc(CC2SC(=O)NC2=O)cc1)c1ccccn1 (configuration not stated) [ROSIGLITAZONE] | – | Activity (Mus musculus [7]): Non-toxic
9 | 17 min | 10 nM | 10 nM | > 30 min | 17 nM | C[C@@H]1CN(c2ccc(F)cc2C(F)(F)F)CCN1S(=O)(=O)c1ccc([C@@](C)(O)C(F)(F)F)s1 | 80% | bioavailability [8]: 19%; AUC [9]: 3400 ng·h/mL; Tmax [10]: 30 min; Cmax [11]: 449 ng/mL; half-life [12]: 570 min; AUC [13]: 3590 ng·h/mL; Vd [14]: 5.8 L/kg; clearance [15]: 9 mL/min/kg; IC50 [16]: > 100000 nM
10 | 30 min | 10 nM | 10 nM | 18 min | 23 nM | C[C@@H]1CN(c2ccc(F)cc2C(F)(F)F)CCN1S(=O)(=O)c1cccc([C@@](O)(C(N)=O)C(F)(F)F)c1 | 82% | bioavailability [8]: 46%; half-life [17]: 168 min; AUC [9]: 14000 ng·h/mL; Tmax [10]: 120 min; Cmax [11]: 1550 ng/mL; half-life [12]: 252 min; AUC [13]: 6130 ng·h/mL; Vd [14]: 1.8 L/kg; clearance [15]: 5.4 mL/min/kg; IC50 [16]: > 100000 nM
11 | < 2 min | 10 nM | 10 nM | < 2 min | 51 nM | C[C@@H]1CN(c2ccc(F)cc2C(F)(F)F)CCN1S(=O)(=O)c1cccc([C@](O)(C(N)=O)C(F)(F)F)c1 | 38% | –
12 | 17 min | – | – | 17 min | – | C[C@@H]1CN(c2ccc(C(N)=O)cc2C(F)(F)F)CCN1S(=O)(=O)c1ccc([C@@](C)(O)C(F)(F)F)s1 | 87% | inhibition (INH) (Cytochrome P450 2C9): Active
13 | > 30 min | 10 nM | 10 nM | > 30 min | 10 nM | C[C@@H]1CN(c2ccc(F)cc2C(F)(F)F)CCN1S(=O)(=O)c1ccc([C@](C)(O)C(F)(F)F)s1 | 5% | –
14 | 30 min | 41 nM | 20 nM | 27 min | – | C[C@@H]1CN(c2ccc(F)cc2C(F)(F)F)CCN1S(=O)(=O)c1ccc([C@](O)(C(N)=O)C(F)(F)F)cc1 | < 10% | –
15 | 18 min | – | – | 21 min | – | C[C@@H]1CN(c2ccc(F)cc2C(F)(F)F)CCN1S(=O)(=O)c1ncc([C@@](O)(C(N)=O)C(F)(F)F)s1 | 83% | –
16 | 23 min | 1390 nM | 165 nM | 10 min | – | C[C@@H]1CN(c2ccc(F)cc2C(F)(F)F)CCN1S(=O)(=O)c1nc(C(C)(O)C(F)(F)F)n(C)n1 (some centres not stated) | 38% | –
